Test [1] deals with HeLa. In words: Cell cycle arrest in human HeLa cells assessed as decrease in accumulation of cells at S phase after 24 hrs by propidium iodide staining based flow cytometric analysis. Type of test: functional. A digest of the protocol:
(§1)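 HeLa or Jurkat cells (5 × 10⁵, exponential growth) treated 24 h with 31–500 nM compound. Cells fixed in ice-cold 70% ethanol, treated with lysis buffer containing RNase A and 0.1% Triton X-100, then stained with propidium iodide. DNA content measured by flow cytometry to give phase distribution. Mean ± SEM of three independent experiments.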
Background: A flow cytometer gives signals particle by particle.

Test [2] deals with HeLa. In words: Downregulation of cyclin B expression in human HeLa cells at 250 to 500 nM after 48 hrs by Western blot analysis. In kind it is functional, cell-based. The procedure, abridged: (§2)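 HeLa cells treated for 24 or 48 h, washed twice with ice-cold PBS and lysed on ice 30 min; lysates spun at 15000 ×g, 4 °C. Protein (20 μg) resolved by SDS–PAGE on 7.5–15% gels and blotted to PVDF. Specific primary antibodies for 2 h at room temperature, then peroxidase secondary for 60 min, ECL detection. Membranes stripped and reprobed for β-actin as loading control.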

Test [3] concerns LoVo. In words: Resistance ratio of IC50 for human doxorubicin-resistant LoVo/DX cells overexpressing P-glycoprotein to IC50 for human LoVo cells. Type of test: functional.
Test [4] concerns HeLa. The test is described as follows: Induction of apoptosis in human HeLa cells assessed as increase in caspase-3-mediated PARP cleavage at 250 to 500 nM after 24 to 48 hrs by Western blot analysis. In kind it is functional, cell-based. A digest of the protocol: as §2
Background: A western blot detects proteins with antibodies after separation by electrophoresis.

Test [5] deals with A549. In words: Antiproliferative activity against human A549 cells after 72 hrs by MTT assay. Type of test: functional, cell-based. As to conditions: A549, 72 h.
Test [6] concerns HeLa. In words: Cell cycle arrest in human HeLa cells assessed as accumulation of cells at G2/M phase after 24 hrs by propidium iodide staining based flow cytometric analysis. Type of test: functional. The procedure, abridged: as §1
A short description of test [7]: Antiproliferative activity against human taxol-resistant A549-T12 cells expressing tubulin mutant gene after 72 hrs by MTT assay. As to conditions: A549, 72 h. Type of test: functional, cell-based. The procedure, abridged:
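Resistant sublines cultured under selection: LoVo^Doxo (doxorubicin-resistant LoVo subclone) in complete Ham's F12 with doxorubicin 0.1 μg/mL; A549-T12 in complete DMEM with taxol 12 nM. Seeded at 8 × 10³ per well, 18 h preincubation, then 72 h compound exposure at 37 °C. MTT read-out.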
(Tetrazolium dyes change colour on reduction, which living cells bring about.)

The next test relates to MCF7. The test is described as follows: Antiproliferative activity against human MCF7 cells after 72 hrs by MTT assay. In kind it is functional, cell-based. The settings on record: MCF7, 72 h.
Test [8] concerns HeLa. In words: Induction of apoptosis in human HeLa cells assessed as effect on caspase-9 activation at 250 to 500 nM after 24 to 48 hrs by Western blot analysis. In kind it is functional, cell-based. A digest of the protocol:
as §2

Test [9] deals with HT-29. The test is described as follows: Ratio of CA-4 IC50 to compound IC50 for human HT-29 cells after 72 hrs by MTT assay. Type of test: functional.
Test [10] has as its system HeLa. In words: Induction of apoptosis in human HeLa cells at 500 nM after 24 to 48 hrs by Annexin V-FITC/propidium iodide staining based biparametric cytofluorimetric analysis. Type of test: functional, cell-based. A digest of the protocol:
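HeLa cells treated at 250 or 500 nM for 24 or 48 h, then labelled with annexin-V-FITC (phosphatidylserine) plus propidium iodide. Red and green fluorescence measured by biparametric flow cytometry. Mean ± SEM of three independent experiments.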

Test [11] relates to HT-29. In words: Antiproliferative activity against human HT-29 cells after 72 hrs by MTT assay. In kind it is functional, cell-based. The settings on record: HT-29, 72 h.
The subject of test [12] is A549. The test is described as follows: Ratio of CA-4 IC50 to compound IC50 for human A549 cells after 72 hrs by MTT assay. In kind it is functional.
Test [13] deals with HeLa. The test is described as follows: Cell cycle arrest in human HeLa cells assessed as decrease in accumulation of cells at G1 phase after 24 hrs by propidium iodide staining based flow cytometric analysis. In kind it is functional. The procedure, abridged:
as §1

The test system of test [14] is HeLa. The test is described as follows: Effect on Bax expression in human HeLa cells at 250 to 500 nM after 24 to 48 hrs by Western blot analysis. In kind it is functional, cell-based. The procedure, abridged:
as §2

The subject of test [15] is HeLa. The test is described as follows: Downregulation of Bcl-2 expression in human HeLa cells at 250 to 500 nM after 24 to 48 hrs by Western blot analysis. In kind it is functional, cell-based. The procedure, abridged:
as §2

Test [16] deals with LoVo. In words: Antiproliferative activity against human LoVo cells after 72 hrs by MTT assay. In kind it is functional, cell-based. A digest of the protocol:
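Cells seeded at 8 × 10³ per well and incubated 18 h at 37 °C, 5% CO₂, then exposed to a range of compound concentrations for 72 h at 37 °C. Jurkat and HL-60 were grown in RPMI-1640, the others in DMEM, with penicillin, streptomycin and 10% FBS. DMSO stocks (10 mM); DMSO ≤0.25% final. Viability by MTT. […] Mean ± SE of ≥3 independent experiments.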

Another test relates to Jurkat. In words: Ratio of compound IC50 to CA-4 IC50 for human Jurkat cells after 72 hrs by MTT assay. Type of test: functional.
Test [17] concerns the target T1, M-phase inducer phosphatase 3 (Homo sapiens) (UniProt P30307).
T1 sequence (whole entry): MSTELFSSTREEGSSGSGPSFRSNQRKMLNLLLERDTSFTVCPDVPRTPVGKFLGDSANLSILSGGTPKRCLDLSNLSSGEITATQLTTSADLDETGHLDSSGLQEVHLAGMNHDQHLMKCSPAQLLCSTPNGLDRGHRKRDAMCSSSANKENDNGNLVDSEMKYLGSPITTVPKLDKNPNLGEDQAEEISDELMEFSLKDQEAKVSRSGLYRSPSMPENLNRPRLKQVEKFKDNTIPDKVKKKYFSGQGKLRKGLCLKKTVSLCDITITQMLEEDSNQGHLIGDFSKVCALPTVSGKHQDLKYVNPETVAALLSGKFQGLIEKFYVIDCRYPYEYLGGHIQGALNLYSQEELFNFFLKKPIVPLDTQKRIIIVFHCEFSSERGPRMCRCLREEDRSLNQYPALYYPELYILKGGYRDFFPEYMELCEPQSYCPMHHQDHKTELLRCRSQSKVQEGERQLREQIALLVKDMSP
The test is described as follows: Induction of cdc25C phosphorylation in human HeLa cells assessed as cdc2 kinase dephosphorylation at Tyr15 in human HeLa cells at 250 to 500 nM after 24 to 48 hrs by Western blot analysis. In kind it is cell-based. The procedure, abridged:
as §2

This note sets out measurements from ChEMBL document CHEMBL2202972, “Synthesis and biological evaluation of 2-substituted-4-(3',4',5'-trimethoxyphenyl)-5-aryl thiazoles as anticancer agents” (Bioorg Med Chem, 2012).

Calls of active or inactive are those of the source. The calls are words filed in the database; no cut-off is given here.

As for `CCOc1ccc(-c2sc(NC)nc2-c2cc(OC)c(OC)c(OC)c2)cc1`, the Activity result in the test with HeLa [1], with HeLa [6] and with HeLa [13] was “Dose-dependent effect” in each case. For the same molecule, the result (in the test on HeLa [2]; with HeLa [4]; in the test with HeLa [10]; in the test with HeLa [15]; in test [17]) was Active. In addition, the “Ratio IC50” value in the test with LoVo [3] turned out to be 0.5; in the test on HT-29 [9], 1000; in the test with A549 [12] it was 5; in the test on Jurkat it was 0.34. Also, the IC50 in the test with A549 [5] stood at 0.0386 µM; in test [7], 0.0215 µM; in the test with MCF7, 0.0245 µM; in the test with HT-29 [11], 0.0032 µM; in the test on LoVo [16], 0.031 µM. Besides, the outcome in the test on HeLa [8] and with HeLa [14] was inactive.

In general, IC50 refers to the midpoint of a concentration-inhibition curve.
